Reference: ChEMBL document CHEMBL5058577, “EUbOPEN Chemogenomics Library 2 (Multiplex)” (2022)

System: U2OS
Test: Multiplex assay against U2OS
Format: toxicity, cell-based
Settings: human
In short: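 At seeding, live cells were stained with Hoechst33342, BioTracker Green Microtubule Cytoskeleton Dye, MitoTracker Red and Annexin V Alexa Fluor 680. After compound addition they were imaged on a CQ1 microscope at 37°C and 5% CO2, and CellPathfinder machine-learning gating sorted them into Hoechst high-intensity objects or normal cells, with normal cells further split into healthy, pyknosed or fragmented nuclei and pyknosed cells into mitotic or apoptotic. Tubulin, mitochondrial-mass and membrane-permeability phenotypes are given as per cents of cells with healthy nuclei.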

[1] = 12 h, 1 µM, compound concentration 1 uM, replicate 1
[2] = 12 h, 1 µM, compound concentration 1 uM, replicate 2
[3] = 12 h, 10 µM, compound concentration 10 uM, replicate 1
[4] = 12 h, 10 µM, compound concentration 10 uM, replicate 2
[5] = 24 h, 1 µM, compound concentration 1 uM, replicate 1
[6] = 24 h, 1 µM, compound concentration 1 uM, replicate 2
[7] = 24 h, 10 µM, compound concentration 10 uM, replicate 1
[8] = 24 h, 10 µM, compound concentration 10 uM, replicate 2
[9] = 48 h, 1 µM, compound concentration 1 uM, replicate 1
[10] = 48 h, 1 µM, compound concentration 1 uM, replicate 2
[11] = 48 h, 10 µM, compound concentration 10 uM, replicate 1
[12] = 48 h, 10 µM, compound concentration 10 uM, replicate 2

With `Cc1noc(-c2ccc(-c3ccc(CC(=O)O)cc3)cc2)c1NC(=O)O[C@H](C)c1ccccc1Cl` the “Population Apoptotic (%)” value [1] was 95%, the “Population Fragmented Nuclei (%)” value [1] was 21% and the “Population Healthy Nuclei (%)” value [1] was 69%. For the same compound, the “Population Hoechst High Intensity Objects (%)” value [1] was 4%, the “Population Membrane Permeable-Phenotype (%)” value [1] was 7% and the “Population Mitochondria Different-Phenotype (%)” value [1] was 5%. For the same compound, the “Population Mitotic Cells (%)” value [1] was 5%, the “Population Normal (%)” value [1] was 95% and the “Population Pyknosed Nuclei (%)” value [1] was 9%. The “Population Tubulin-Different-Phenotype (%)” value [1] was 4%, the “Total Cell Count” value [1] was 231 and the “Population Apoptotic (%)” value [2] was 85%. For the same compound, the “Population Fragmented Nuclei (%)” value [2] was 19%, the “Population Healthy Nuclei (%)” value [2] was 74% and the “Population Hoechst High Intensity Objects (%)” value [2] was 0%. The “Population Membrane Permeable-Phenotype (%)” value [2] was 2%, the “Population Mitochondria Different-Phenotype (%)” value [2] was 2% and the “Population Mitotic Cells (%)” value [2] was 14%. The “Population Normal (%)” value [2] was 99%, the “Population Pyknosed Nuclei (%)” value [2] was 7% and the “Total Cell Count” value [2] was 101. For the same compound, the “Population Apoptotic (%)” value [3] was 78%, the “Population Fragmented Nuclei (%)” value [3] was 29% and the “Population Healthy Nuclei (%)” value [3] was 61%. For the same compound, the “Population Hoechst High Intensity Objects (%)” value [3] was 2%, the “Population Membrane Permeable-Phenotype (%)” value [3] was 11% and the “Population Mitochondria Different-Phenotype (%)” value [3] was 4%. For the same compound, the “Population Mitotic Cells (%)” value [3] was 21%, the “Population Normal (%)” value [3] was 97% and the “Population Pyknosed Nuclei (%)” value [3] was 9%. For the same compound, the “Population Tubulin-Different-Phenotype (%)” value [3] was 6%, the “Total Cell Count” value [3] was 242 and the “Population Apoptotic (%)” value [4] was 71%. The “Population Fragmented Nuclei (%)” value [4] was 11%, the “Population Healthy Nuclei (%)” value [4] was 83% and the “Population Membrane Permeable-Phenotype (%)” value [4] was 6%. For the same compound, the “Population Mitochondria Different-Phenotype (%)” value [4] was 2%, the “Population Mitotic Cells (%)” value [4] was 28% and the “Population Pyknosed Nuclei (%)” value [4] was 5%. For the same compound, the “Total Cell Count” value [4] was 138, the “Population Apoptotic (%)” value [5] was 96% and the “Population Fragmented Nuclei (%)” value [5] was 19%. The “Population Healthy Nuclei (%)” value [5] was 70%, the “Population Hoechst High Intensity Objects (%)” value [5] was 2% and the “Population Membrane Permeable-Phenotype (%)” value [5] was 5%. For the same compound, the “Population Mitochondria Different-Phenotype (%)” value [5] was 4%, the “Population Mitotic Cells (%)” value [5] was 3% and the “Population Normal (%)” value [5] was 97%. The “Population Pyknosed Nuclei (%)” value [5] was 9%, the “Population Tubulin-Different-Phenotype (%)” value [5] was 3% and the “Total Cell Count” value [5] was 277. For the same compound, the “Population Apoptotic (%)” value [6] was 77%, the “Population Fragmented Nuclei (%)” value [6] was 15% and the “Population Healthy Nuclei (%)” value [6] was 77%. The “Population Hoechst High Intensity Objects (%)” value [6] was 0%, the “Population Membrane Permeable-Phenotype (%)” value [6] was 4% and the “Population Mitochondria Different-Phenotype (%)” value [6] was 3%. The “Population Mitotic Cells (%)” value [6] was 22%, the “Population Normal (%)” value [6] was 99% and the “Population Pyknosed Nuclei (%)” value [6] was 7%. The “Population Tubulin-Different-Phenotype (%)” value [6] was 6%, the “Total Cell Count” value [6] was 125 and the “Population Apoptotic (%)” value [7] was 92%. For the same compound, the “Population Fragmented Nuclei (%)” value [7] was 24%, the “Population Healthy Nuclei (%)” value [7] was 65% and the “Population Hoechst High Intensity Objects (%)” value [7] was 1%. The “Population Membrane Permeable-Phenotype (%)” value [7] was 11%, the “Population Mitochondria Different-Phenotype (%)” value [7] was 2% and the “Population Mitotic Cells (%)” value [7] was 7%. The “Population Normal (%)” value [7] was 98%, the “Population Pyknosed Nuclei (%)” value [7] was 10% and the “Population Tubulin-Different-Phenotype (%)” value [7] was 5%. The “Total Cell Count” value [7] was 260, the “Population Apoptotic (%)” value [8] was 90% and the “Population Fragmented Nuclei (%)” value [8] was 12%. For the same compound, the “Population Healthy Nuclei (%)” value [8] was 80%, the “Population Hoechst High Intensity Objects (%)” value [8] was 2% and the “Population Membrane Permeable-Phenotype (%)” value [8] was 7%. The “Population Mitotic Cells (%)” value [8] was 9%, the “Population Normal (%)” value [8] was 97% and the “Population Pyknosed Nuclei (%)” value [8] was 7%. The “Population Tubulin-Different-Phenotype (%)” value [8] was 4%, the “Total Cell Count” value [8] was 154 and the “Population Apoptotic (%)” value [9] was 97%. The “Population Fragmented Nuclei (%)” value [9] was 15%, the “Population Healthy Nuclei (%)” value [9] was 75% and the “Population Hoechst High Intensity Objects (%)” value [9] was 1%. The “Population Membrane Permeable-Phenotype (%)” value [9] was 6%, the “Population Mitochondria Different-Phenotype (%)” value [9] was 3% and the “Population Mitotic Cells (%)” value [9] was 2%. The “Population Normal (%)” value [9] was 98%, the “Population Pyknosed Nuclei (%)” value [9] was 9% and the “Population Tubulin-Different-Phenotype (%)” value [9] was 3%. The “Total Cell Count” value [9] was 408, the “Population Apoptotic (%)” value [10] was 86% and the “Population Fragmented Nuclei (%)” value [10] was 18%. The “Population Healthy Nuclei (%)” value [10] was 72%, the “Population Hoechst High Intensity Objects (%)” value [10] was 0% and the “Population Mitochondria Different-Phenotype (%)” value [10] was 4%. For the same compound, the “Population Mitotic Cells (%)” value [10] was 13%, the “Population Normal (%)” value [10] was 100% and the “Population Pyknosed Nuclei (%)” value [10] was 8%. The “Population Tubulin-Different-Phenotype (%)” value [10] was 4%, the “Total Cell Count” value [10] was 170 and the “Population Apoptotic (%)” value [11] was 92%. For the same compound, the “Population Fragmented Nuclei (%)” value [11] was 19%, the “Population Healthy Nuclei (%)” value [11] was 72% and the “Population Hoechst High Intensity Objects (%)” value [11] was 3%. The “Population Membrane Permeable-Phenotype (%)” value [11] was 7%, the “Population Mitochondria Different-Phenotype (%)” value [11] was 3% and the “Population Mitotic Cells (%)” value [11] was 7%. The “Population Normal (%)” value [11] was 96%, the “Population Pyknosed Nuclei (%)” value [11] was 8% and the “Population Tubulin-Different-Phenotype (%)” value [11] was 5%. For the same compound, the “Total Cell Count” value [11] was 344, the “Population Apoptotic (%)” value [12] was 85% and the “Population Fragmented Nuclei (%)” value [12] was 9%. The “Population Healthy Nuclei (%)” value [12] was 78%, the “Population Hoechst High Intensity Objects (%)” value [12] was 4% and the “Population Membrane Permeable-Phenotype (%)” value [12] was 6%. The “Population Mitochondria Different-Phenotype (%)” value [12] was 2%, the “Population Mitotic Cells (%)” value [12] was 14% and the “Population Normal (%)” value [12] was 95%. For the same compound, the “Population Pyknosed Nuclei (%)” value [12] was 11%, the “Population Tubulin-Different-Phenotype (%)” value [12] was 4% and the “Total Cell Count” value [12] was 241.
